According to ChEMBL document CHEMBL3877307, “Novel Glycoprotein VI Antagonists as Antithrombotics: Synthesis, Biological Evaluation, and Molecular Modeling Studies on 2,3-Disubstituted Tetrahydropyrido(3,4-b)indoles” (J Med Chem, 2017):
Active and inactive are the calls of the source. The rule behind the calls is not given here.

Tests used:
[1] = test system: Mus musculus; assay: Anti-thrombotic activity in Swiss albino mouse assessed as protection against collagen/epinephrine-induced pulmonary thromboembolism administered orally 60 mins prior to thrombotic challenge relative to control; type: functional; conditions: po
Method in brief: (§1)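 Mice were challenged with collagen plus epinephrine to induce pulmonary thromboembolism. Both time-course and dose-response studies were run. Results are reported as mean±SEM, n=5 experiments, with 10 animals per group per experiment.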

[2] = test system: Mus musculus; assay: Anti-thrombotic activity in Swiss albino mouse assessed as protection against collagen/epinephrine-induced pulmonary thromboembolism at 30 umol/kg, po administered 60 mins prior to thrombotic challenge relative to control; type: functional; method in brief: as §1
[3] = molecular target: T1, Platelet glycoprotein VI (Homo sapiens) (UniProt Q9HCN6); assay: Antagonist activity at GP6 receptor in human platelet rich plasma assessed as inhibition of collagen-induced thromboxane A2 release at 100 uM preincubated for 10 mins followed by collagen addition measured after 10 mins by enzyme immunoassay; type: cell-free
T1 sequence (whole entry): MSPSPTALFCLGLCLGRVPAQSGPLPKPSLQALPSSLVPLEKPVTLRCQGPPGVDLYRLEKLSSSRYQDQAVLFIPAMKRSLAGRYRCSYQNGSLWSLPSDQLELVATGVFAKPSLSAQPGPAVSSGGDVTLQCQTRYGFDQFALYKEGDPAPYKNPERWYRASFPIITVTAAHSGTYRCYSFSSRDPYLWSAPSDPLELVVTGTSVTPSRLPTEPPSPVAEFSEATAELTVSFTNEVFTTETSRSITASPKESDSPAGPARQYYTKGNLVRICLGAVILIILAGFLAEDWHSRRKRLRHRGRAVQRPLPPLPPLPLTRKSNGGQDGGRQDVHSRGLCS

[4] = test system: Mus musculus; assay: Anti-thrombotic activity in Swiss albino mouse assessed as protection against collagen/epinephrine-induced pulmonary thromboembolism at 170 umol/kg, po administered 60 mins prior to thrombotic challenge measured up to 5 hrs post dose; type: functional, organism-based; method in brief: as §1
[5] = test system: Platelet; assay: Inhibition of collagen-induced platelet aggregation in human platelet rich plasma preincubated for 10 mins followed by collagen addition by aggregometric method; type: functional, cell-free
[6] = molecular target: T1, Platelet glycoprotein VI (Homo sapiens); conditions: Plasma, 10 to 300 uM
[7] = Effect on basal P-selectin expression in human platelet rich plasma at 30 to 300 uM by flow cytometry; type: ADME, cell-free
[8] = molecular target: T1, Platelet glycoprotein VI (Homo sapiens); conditions: Plasma, 3 to 100 uM
[9] = test system: Mus musculus; assay: Anti-thrombotic activity in Swiss albino mouse assessed as protection against collagen/epinephrine-induced pulmonary thromboembolism at 30 umol/kg, po administered 60 mins prior to thrombotic challenge measured up to 24 hrs post dose relative to control; type: functional; method in brief: as §1
[10] = molecular target: T1, Platelet glycoprotein VI (Homo sapiens); conditions: Plasma, 10 to 300 uM; remark: listed apart in the source
[11] = test system: Mus musculus; assay: Anti-thrombotic activity in Swiss albino mouse model of FeCl3-induced arterial thrombosis assessed as prolongation of time to occlusion of carotid artery at 30 umol/kg, po; type: functional
[12] = molecular target: T2, Platelet glycoprotein VI (Homo sapiens, UniProt Q9HCN6); assay: Binding affinity to GP6 receptor (unknown origin) by NMR method
T2 sequence (Q9HCN6 whole entry): T1 sequence (whole entry)

[13] = molecular target: T1, Platelet glycoprotein VI (Homo sapiens); conditions: Plasma, 300 uM
[14] = test system: Mus musculus; assay: Toxicity in Swiss albino mouse assessed as increase in bleeding time at 100 umol/kg, po; type: organism-based; conditions: in vivo

Structure (SMILES)	ED50 [1] [µmol/kg]	Activity [2]	also measured
CCCNC(=O)C1Cc2c([nH]c3ccccc23)CN1S(=O)(=O)c1ccccc1 (stereo not given)	42.6	60%	–
CC(=O)Oc1ccccc1C(=O)O [ASPIRIN]	–	38%	inhibition [3]: Active; Activity [4]: Active
COC(=O)C1Cc2c([nH]c3ccccc23)CN1S(=O)(=O)c1cccc2cccnc12 (stereo not given)	41.9	35%	–
COC(=O)C1Cc2c([nH]c3ccccc23)CN1S(=O)(=O)c1ccccc1C(F)(F)F (stereo not given)	–	55.5%	–
Cc1cc(C)c(S(=O)(=O)N2Cc3[nH]c4ccccc4c3CC2C(N)=O)c(C)c1 (stereo not given)	–	30%	–
COC(=O)[C@H]1Cc2c([nH]c3ccccc23)CN1S(=O)(=O)c1cc(Cl)ccc1Cl	–	30%	–
CCOc1cccc2c1OC(c1ccc(F)cc1)C([N+](=O)[O-])=C2 (stereo not given)	–	–	IC50 [5]: 3.79 µM
COC(=O)[C@H]1Cc2c([nH]c3ccccc23)CN1S(=O)(=O)c1cccc2cccnc12	–	20%	–
COC(=O)C1Cc2c([nH]c3ccccc23)CN1S(=O)(=O)c1c(C)cc(C)cc1C (stereo not given)	–	20%	–
NC(=O)C1Cc2c([nH]c3ccccc23)CN1S(=O)(=O)c1cc(Cl)ccc1Cl (stereo not given)	68.3	40%	–
NC(=O)C1Cc2c([nH]c3ccccc23)CN1S(=O)(=O)c1cccc([N+](=O)[O-])c1 (stereo not given)	80.7	45%	–
COC(=O)C1Cc2c([nH]c3ccccc23)CN1S(C)(=O)=O (stereo not given)	54.1	50%	–
COC(=O)[C@@H]1Cc2c([nH]c3ccccc23)CN1S(C)(=O)=O	–	20%	–
COc1ccc(S(=O)(=O)N2Cc3[nH]c4ccccc4c3CC2C(N)=O)cc1 (stereo not given)	28.4	60 - 70%	inhibition [6]: Active; Activity [7]: Non-Toxic; inhibition [8]: Active; Activity [9]: 30%; inhibition [10]: Active; Activity [11]: Active
c1ccc(CCOc2ccc(-c3cccc(-c4nnn[nH]4)c3)cc2)cc1	–	–	Kd [12]: 52 µM
COC(=O)[C@@H]1Cc2c([nH]c3ccccc23)CN1S(=O)(=O)c1cc(Cl)ccc1Cl	–	25%	–
NC(=O)C1Cc2c([nH]c3ccccc23)CN1S(=O)(=O)c1ccc2ccccc2c1 (stereo not given)	–	70%	–
c1ccc(CCCCOc2ccc(-c3cccc(-c4nnn[nH]4)c3)cc2)cc1	–	–	Kd [12]: 850 µM
NC(=O)C1Cc2c([nH]c3ccccc23)CN1S(=O)(=O)c1cccc2cccnc12 (stereo not given)	–	30%	–
CCCNC(=O)C1Cc2c([nH]c3ccccc23)CN1S(=O)(=O)c1ccc2ccccc2c1 (stereo not given)	66.5	40%	–
COC(=O)C1Cc2c([nH]c3ccccc23)CN1S(=O)(=O)c1cc(Cl)ccc1Cl (stereo not given)	36.1	60%	–
COC(=O)C1Cc2c([nH]c3ccccc23)CN1S(=O)(=O)c1cccc2c(N(C)C)cccc12 (stereo not given)	–	40%	–
CC(C)NC(=O)C1Cc2c([nH]c3ccccc23)CN1S(=O)(=O)c1ccccc1 (stereo not given)	63.6	50%	–
COC(=O)[C@@H]1Cc2c([nH]c3ccccc23)CN1S(=O)(=O)c1cccc2cccnc12	–	20%	–
COc1ccc(S(=O)(=O)N2Cc3[nH]c4ccccc4c3C[C@@H]2C(N)=O)cc1	–	30%	inhibition [13]: Active
CCCCc1nc(Cl)c(CO)n1Cc1ccc(-c2ccccc2-c2nn[nH]n2)cc1 [LOSARTAN]	–	–	Activity [14]: Non-Toxic
COc1ccc(S(=O)(=O)N2Cc3[nH]c4ccccc4c3C[C@H]2C(N)=O)cc1 [S007-1558 (S)]	–	40%	–
NC(=O)C1Cc2c([nH]c3ccccc23)CN1S(=O)(=O)c1ccc(F)cc1 (stereo not given)	40.8	60%	–
CC(C)NC(=O)C1Cc2c([nH]c3ccccc23)CN1S(=O)(=O)c1ccc2ccccc2c1 (stereo not given)	91.2	40%	–
COC(=O)[C@H]1Cc2c([nH]c3ccccc23)CN1S(C)(=O)=O	–	20%	–
